Results as given in ChEMBL document CHEMBL3228012, “Actinomycin D oxazinones as improved antitumor agents” (1979).
Converted amounts (≈) assume the structure as drawn. The source made the active and inactive calls. The rule behind the calls is not given here. Starred links: 1 amine or outer side, 2 acyl side, 3 side chain; linkers in the order of their positions; H or OH if unused. Positions of bridges follow the written chain, without caps; N, C: chain ends. Non-standard residues stand in square brackets, D forms with d. Residues, ends and D or L forms follow the SMILES beside them. Chains are numbered I, II in the order given. Actinocin(1to9) = Cc1c2oc3c(C)ccc(C(=O)[*:2])c3nc-2c(C(=O)[*:1])c(N)c1=O; NMeV = CN[C@H](C(=O)O)C(C)C; Sar = CNCC(=O)O

Tests used:
[1] = tested on: CCRF-CEM; test: Antitumor activity against human CCRF-CEM cells assessed as growth inhibition after 48 hrs; assay type: functional; details: read-out: ID50 (the source's name)
Summary of the method: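 Human leukemic lymphoblasts were grown in continuous spinner suspension culture. Compounds were exposed for 48 h. ID50 was taken as the concentration in ng/mL giving 50% growth inhibition.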

[2] = tested on: P388; test: Antitumor activity against mouse P388 cells allografted in mouse BDF1 mouse assessed as survival time of mouse at 50 ug/kg, ip for 4 days (reference value: 11.5 days)
[3] = tested on: P388; test: Antitumor activity against mouse P388 cells allografted in mouse BDF1 mouse assessed as increase in survival time of mouse at 150 ug/kg, ip for 4 days relative to untreated control; details: 96 h
[4] = tested on: P388; test: Antitumor activity against mouse P388 cells allografted in mouse BDF1 mouse assessed as survival time of mouse at 75 ug/kg, ip for 4 days (reference value: 11.5 days)
[5] = tested on: P388; test: Antitumor activity against mouse P388 cells allografted in mouse BDF1 mouse assessed as increase in survival >50 days at 150 ug/kg, ip for 4 days
[6] = tested on: P388; test: Antitumor activity against mouse P388 cells allografted in mouse BDF1 mouse assessed as increase in survival >50 days at 75 ug/kg, ip for 4 days
[7] = tested on: P388; test: Antitumor activity against mouse P388 cells allografted in mouse BDF1 mouse assessed as survival time of mouse at 150 ug/kg, ip for 4 days (reference value: 11.5 days)
[8] = tested on: P388; test: Antitumor activity against mouse P388 cells allografted in mouse BDF1 mouse assessed as increase in survival >50 days at 50 ug/kg, ip for 4 days
[9] = tested on: P388; test: Antitumor activity against mouse P388 cells allografted in mouse BDF1 mouse assessed as increase in survival time of mouse at 75 ug/kg, ip for 4 days relative to untreated control; details: 96 h
[10] = tested on: P388; test: Antitumor activity against mouse P388 cells allografted in mouse BDF1 mouse assessed as increase in survival time of mouse at 50 ug/kg, ip for 4 days relative to untreated control; details: 96 h
[11] = tested on: Calf thymus DNA; test: Binding affinity to calf thymus DNA in 0.15 M NaCl-0.01 M phosphate buffer at pH 7.3 at 37 degC incubated for 30 mins; details: Bos taurus
[12] = tested on: Calf thymus DNA; test: Binding affinity to calf thymus DNA in 0.15 M NaCl-0.01 M sodium phosphate buffer at pH 7.3 at 37 degC incubated for 30 mins; assay type: nucleic-acid assay; details: Bos taurus
Summary of the method: (§1)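 Compounds were mixed with calf thymus DNA, and binding was monitored by difference absorption spectra with and without DNA. Binding to DNA was judged from a bathochromic shift of λmax with hypochromicity.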

[13] = tested on: Calf thymus DNA; test: Binding affinity to calf thymus DNA in 0.15 M NaCl-0.01 M sodium phosphate buffer at pH 7.3 at 37 degC incubated for 5 mins; assay type: nucleic-acid assay; details: Bos taurus; summary of the method: as §1
[14] = tested on: Calf thymus DNA; test: Binding affinity to calf thymus DNA in 0.01 M phosphate buffer at pH 7 at 20 degC incubated for 5 mins; assay type: nucleic-acid assay; details: Bos taurus; summary of the method: as §1
[15] = tested on: P388; test: Antitumor activity against mouse P388 cells allografted in mouse BDF1 mouse assessed as increase in survival >50 days at 300 ug/kg, ip for 4 days
[16] = tested on: P388; test: Antitumor activity against mouse P388 cells allografted in mouse BDF1 mouse assessed as increase in survival time of mouse at 300 ug/kg, ip for 4 days relative to untreated control; details: 96 h
[17] = tested on: P388; test: Antitumor activity against mouse P388 cells allografted in mouse BDF1 mouse assessed as complete suppression of tumor on day 307 at 150 ug/kg, ip for 4 days
[18] = tested on: P388; test: Antitumor activity against mouse P388 cells allografted in mouse BDF1 mouse assessed as survival time of mouse at 300 ug/kg, ip for 4 days (reference value: 11.5 days)

SMILES | IC50 [1] | MST [2] | survival at 0.15 mg/kg [3] | MST [4] | Activity [5] | Activity [6] | MST [7] | Activity [8] | survival at 0.075 mg/kg [9] | survival at 0.05 mg/kg [10] | Activity [11] | Percent increase in survival time vs untreated control at 0.15 mg/kg [3] | Activity [12] | Activity [13] | Activity [14] | Activity [15] | survival at 0.3 mg/kg [16] | Activity [17] | MST [18]
Cc1c2oc3c(C)ccc(C(=O)N[C@@H]4C(=O)N[C@H](C(C)C)C(=O)N5CCC[C@H]5C(=O)N(C)CC(=O)N(C)[C@@H](C(C)C)C(=O)O[C@@H]4C)c3nc-2c(C(=O)N[C@@H]2C(=O)N[C@H](C(C)C)C(=O)N3CCC[C@H]3C(=O)N(C)CC(=O)N(C)[C@@H](C(C)C)C(=O)O[C@@H]2C)c(N)c1=O [DACTINOMYCIN] (I: T[dV]P[Sar][NMeV] / II: T[dV]P[Sar][NMeV]; ester I:1-I:C, II:1-II:C; linker I:N-II:N via Actinocin(1to9)) | 0.01 µg/mL (≈ 7.97 nM) | 28 days | -31% | 30 days | inactive | inactive | 8 days | inactive | 149% | 141% | – | – | – | – | – | – | – | – | –
Cc1ccc(C(=O)N[C@@H]2C(=O)N[C@H](C(C)C)C(=O)N3CCC[C@H]3C(=O)N(C)CC(=O)N(C)[C@@H](C(C)C)C(=O)O[C@@H]2C)c2c1Oc1c(c(C(=O)N[C@@H]3C(=O)N[C@H](C(C)C)C(=O)N4CCC[C@H]4C(=O)N(C)CC(=O)N(C)[C@@H](C(C)C)C(=O)O[C@@H]3C)c3ncc(=O)oc3c1C)N2 | 0.024 µg/mL (≈ 18.5 nM) | – | – | – | inactive | – | – | – | – | – | Active | 169% | Active | inactive | inactive | – | – | – | –
Cc1ccc(C(=O)N[C@@H]2C(=O)N[C@H](C(C)C)C(=O)N3CCC[C@H]3C(=O)N(C)CC(=O)N(C)[C@@H](C(C)C)C(=O)O[C@@H]2C)c2c1Oc1c(c(C(=O)N[C@@H]3C(=O)N[C@H](C(C)C)C(=O)N4CCC[C@H]4C(=O)N(C)CC(=O)N(C)[C@@H](C(C)C)C(=O)O[C@@H]3C)c3nc(C)c(=O)oc3c1C)N2 | 0.012 µg/mL (≈ 9.16 nM) | – | – | – | inactive | – | – | – | – | – | Active | 155% | Active | inactive | inactive | – | – | – | –
Cc1ccc(C(=O)N[C@@H]2C(=O)N[C@H](C(C)C)C(=O)N3CCC[C@H]3C(=O)N(C)CC(=O)N(C)[C@@H](C(C)C)C(=O)O[C@@H]2C)c2c1Oc1c(c(C(=O)N[C@@H]3C(=O)N[C@H](C(C)C)C(=O)N4CCC[C@H]4C(=O)N(C)CC(=O)N(C)[C@@H](C(C)C)C(=O)O[C@@H]3C)c3nc(CC(=O)O)c(=O)oc3c1C)N2 | 0.012 µg/mL (≈ 8.87 nM) | – | – | – | inactive | – | – | – | – | – | Active | 140% | Active | inactive | inactive | – | – | – | –
Cc1ccc(C(=O)N[C@@H]2C(=O)N[C@H](C(C)C)C(=O)N3CCC[C@H]3C(=O)N(C)CC(=O)N(C)[C@@H](C(C)C)C(=O)O[C@@H]2C)c2c1Oc1c(c(C(=O)N[C@@H]3C(=O)N[C@H](C(C)C)C(=O)N4CCC[C@H]4C(=O)N(C)CC(=O)N(C)[C@@H](C(C)C)C(=O)O[C@@H]3C)c3nc(CCC(=O)O)c(=O)oc3c1C)N2 | 0.028 µg/mL (≈ 20.5 nM) | – | – | – | – | – | – | – | – | – | Active | – | Active | inactive | inactive | inactive | 159% | – | –
CCc1nc2c(C(=O)N[C@@H]3C(=O)N[C@H](C(C)C)C(=O)N4CCC[C@H]4C(=O)N(C)CC(=O)N(C)[C@@H](C(C)C)C(=O)O[C@@H]3C)c3c(c(C)c2oc1=O)Oc1c(C)ccc(C(=O)N[C@@H]2C(=O)N[C@H](C(C)C)C(=O)N4CCC[C@H]4C(=O)N(C)CC(=O)N(C)[C@@H](C(C)C)C(=O)O[C@@H]2C)c1N3 | 0.012 µg/mL (≈ 9.07 nM) | – | – | 29 days | – | inactive | 35 days | – | 152% | – | Active | 204% | Active | inactive | inactive | inactive | 126% | Active | 26 days
